NPY-Y1 antag = NPY-Y1 receptor antagonists, primary screen, cell-based | HEK293-CNG Y1 cells, membrane potential fluorescence; NPY at EC95, then isoproterenol | inhibition, % at 3.6 µM | 1% of 200,000 active;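 active = inhibition above the campaign mean inhibition of all tested compounds plus 3 SD, cut at about 20% in these data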;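 note: 0% = DMSO wells given NPY plus isoproterenol and 100% = isoproterenol alone without NPY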
Target sequence (P25929 whole entry, looked up): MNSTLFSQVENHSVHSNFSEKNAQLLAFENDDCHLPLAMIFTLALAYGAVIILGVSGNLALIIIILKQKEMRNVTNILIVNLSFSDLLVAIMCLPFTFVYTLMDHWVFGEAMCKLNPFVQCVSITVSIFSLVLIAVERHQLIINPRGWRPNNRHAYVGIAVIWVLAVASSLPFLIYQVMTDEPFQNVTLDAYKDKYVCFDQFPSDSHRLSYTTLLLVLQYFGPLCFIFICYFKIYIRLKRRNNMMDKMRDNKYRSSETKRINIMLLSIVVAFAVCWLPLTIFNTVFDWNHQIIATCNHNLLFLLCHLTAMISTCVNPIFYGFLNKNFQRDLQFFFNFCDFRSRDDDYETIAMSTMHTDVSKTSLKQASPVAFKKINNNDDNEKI
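Material: Y1- and CNG-channel-expressing HEK293 cells / Probe or stimulus: NPY 25 nM then isoproterenol 1 µM plus Ro 20-1724 25 µM / Doses: 3.6 µM single dose, DMSO 0.4% / Schedule: compound incubation 1 h at room temperature, readout 45 min post-stimulation / Signal: membrane potential fluorescence / Benchmarks: isoproterenol-only wells as full block versus NPY-plus-isoproterenol wells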
NPY-Y1 PAM-ag = NPY-Y1 receptor potentiators or agonists, primary screen, cell-based; Neuropeptide Y receptor type 1 (Homo sapiens), P25929; NPY-Y1 expressing cells, potentiator/agonist activation; activation, % at 3.6 µM; 0.37% of 220,000 active; AID 1304, 2008; in the data active = activation above about 33%, passing the limit was not always enough;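 note: cells stimulated with NPY at EC10 then isoproterenol at EC100; 0% = low agonist plus stimulus and 100% = saturating agonist plus stimulus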
NPY-Y2 PAM-ag = NPY-Y2 potentiators or agonists, primary screen, cell-based. Neuropeptide Y receptor type 2 (Homo sapiens), P49146. 0.45% of 220,000 active. cells expressing NPY-Y2, potentiator/agonist read-out. activation, % at 3.6 µM. AID 1359, 2008; in the data active = activation above about 27%;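 note: cells stimulated with NPY near EC25 plus isoproterenol at EC100; 0% = vehicle plus submaximal agonist and 100% = vehicle plus saturating agonist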
NPY-Y2 antag = NPY-Y2 receptor antagonists, primary screen, cell-based; AID 793, 2007; NPY-Y2 expressing cells, antagonist mode; 0.99% of 140,000 active; inhibition, % at 2.7 µM; in the data active = inhibition above about 17%;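 note: 0% = vehicle with agonist challenge and 100% = reference antagonist with challenge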
* = called active by the depositor. A selection: hits, their analogues and other compounds. The true share with any hit is near 1.9%.

Screening CN(c1ccccc1C(=O)NC1CCCCC1)S(=O)(=O)c1ccccc1 returned NPY-Y1 antag 20.2*, NPY-Y1 PAM-ag -5.1 and NPY-Y2 PAM-ag -16.5.
For Cc1ccc(CN(C)C(=O)c2cc(COc3ccc(F)cc3Cl)on2)o1 the results were NPY-Y1 antag 20.2*, NPY-Y1 PAM-ag -12.6 and NPY-Y2 PAM-ag -18.4.
Screening c1ccc2c(c1)oc1c(NCc3ccc4c(c3)OCO4)ncnc12 returned NPY-Y1 antag 5.8, NPY-Y1 PAM-ag -32.4, NPY-Y2 PAM-ag -18.8 and NPY-Y2 antag 17.8*.
For COc1ccc2nc(NC(=O)CN(c3ccc(C)cc3)S(=O)(=O)c3c(C)nn(C)c3C)sc2c1 the results were NPY-Y1 antag -14.4, NPY-Y1 PAM-ag 55.1*, NPY-Y2 PAM-ag 44.8* and NPY-Y2 antag -9.4.
`COC(=O)N(NC(=O)C(O)(c1ccccc1)c1ccccc1)c1ccccc1` gave NPY-Y1 antag 33.4*, NPY-Y1 PAM-ag -37.5, NPY-Y2 PAM-ag -10.7 and NPY-Y2 antag 22.2*.
`Cc1ccc(OCCn2c(NC(=O)c3ccco3)nc3ccccc32)cc1` gave NPY-Y1 antag 8.9, NPY-Y1 PAM-ag -2.5, NPY-Y2 PAM-ag 6.0 and NPY-Y2 antag 20.2*.
`O=C(Nc1ccccc1)c1ccc(S(=O)(=O)NCc2ccco2)cc1` gave NPY-Y1 antag -2.1, NPY-Y1 PAM-ag -3.9, NPY-Y2 PAM-ag 8.2 and NPY-Y2 antag 2.3.
`O=C(NC1CCCCCCC1)C1c2ccccc2C(=O)N1Cc1cccs1` (stereo not given) gave NPY-Y1 antag 33.2*, NPY-Y1 PAM-ag -27.7, NPY-Y2 PAM-ag -1.7 and NPY-Y2 antag 31.0*.
Screening O=C(CN1CCN(S(=O)(=O)c2ccccc2)CC1)Nc1ccc2c(c1)CCC2 returned NPY-Y1 antag -0.2, NPY-Y1 PAM-ag -4.0, NPY-Y2 PAM-ag 5.5 and NPY-Y2 antag 0.4.
`O=C(C1CCN(CC2CC=CCC2)CC1)N(CCc1ccccc1)Cc1ccccc1` (stereo not given) gave NPY-Y1 antag 23.5*, NPY-Y1 PAM-ag -42.3, NPY-Y2 PAM-ag -14.8 and NPY-Y2 antag 18.1*.
c1ccc(CC2CCN(C(c3cccs3)c3nnnn3C3CCCC3)CC2)cc1 (stereo not given) was read as NPY-Y1 antag -3.5, NPY-Y1 PAM-ag 4.1, NPY-Y2 PAM-ag 0.5 and NPY-Y2 antag 5.3.
COc1ccc(C(CCNC(C)c2ccccc2)C(C)C)cc1 (stereo not given) was read as NPY-Y1 PAM-ag 4.4 and NPY-Y2 PAM-ag 0.1.
Screening Cc1ccc(SCc2[nH]nc3c2C(c2ccco2)C(C#N)=C(N)O3)cc1 (stereo not given) returned NPY-Y1 antag 105.9*, NPY-Y1 PAM-ag -24.9, NPY-Y2 PAM-ag -15.1 and NPY-Y2 antag 127.2*.
Cc1nc(N2CCN(Cc3ccc(Cl)cc3)CC2)c2oc3ccccc3c2n1 was read as NPY-Y1 PAM-ag -8.8 and NPY-Y2 PAM-ag -35.2.
For O=[N+]([O-])c1ccccc1OCC(O)CNC1CCCC1 (stereo not given) the results were NPY-Y1 PAM-ag 112.3* and NPY-Y2 PAM-ag 103.9*.
O=C1c2ccccc2C(=O)c2c(NCCCN(CCO)CCO)cccc21 was read as NPY-Y1 antag -13.1, NPY-Y1 PAM-ag 52.6* and NPY-Y2 PAM-ag 38.9*.
Cc1c(Cl)ccc2c(C(=O)NC(C)c3ccncc3)cc(-c3ccncc3)nc12 (stereo not given) was read as NPY-Y1 antag 5.0, NPY-Y1 PAM-ag 0.8 and NPY-Y2 PAM-ag -26.8.
`OC(COc1ccc(C2C=CCC2)cc1)CN1CCCCC1` (stereo not given) gave NPY-Y1 antag -7.7, NPY-Y1 PAM-ag 59.7*, NPY-Y2 PAM-ag 73.1* and NPY-Y2 antag 1.4.
N#C/C(=N\Nc1cccc(Cl)c1)C(=O)c1ccccc1 was read as NPY-Y1 antag 7.4, NPY-Y1 PAM-ag 38.4, NPY-Y2 PAM-ag 25.1 and NPY-Y2 antag 5.1.
For COc1ccc(NC(=O)C(NC(C)=O)C(=O)NCc2ccccc2)cc1 (stereo not given) the results were NPY-Y1 antag 0.0, NPY-Y1 PAM-ag 1.7, NPY-Y2 PAM-ag -5.4 and NPY-Y2 antag 1.2.
COc1ccc(CN2CCN(c3ccccn3)CC2)c(OC)c1 was read as NPY-Y1 antag -4.1, NPY-Y1 PAM-ag -14.9, NPY-Y2 PAM-ag -23.1 and NPY-Y2 antag 7.4.
`N#Cc1c(N2CCCCC2)nc(N2CCCCC2)c2c1CCN(Cc1ccccc1)C2` gave NPY-Y1 antag 22.6*, NPY-Y1 PAM-ag -33.5, NPY-Y2 PAM-ag -3.5 and NPY-Y2 antag 25.2*.
Screening COc1ccccc1CNc1nc2ccccc2n1CCN1CCCCC1 returned NPY-Y1 antag 22.6*, NPY-Y1 PAM-ag -37.6, NPY-Y2 PAM-ag -8.3 and NPY-Y2 antag 20.7*.
CC(NCC(O)COC1CCC(C(C)(C)C)CC1)c1ccccc1 (stereo not given) was read as NPY-Y1 antag 17.6, NPY-Y1 PAM-ag -30.8 and NPY-Y2 PAM-ag -22.9.
Screening COc1cc2c(cc1OC)-c1cc(NC3CCCCC3)nc(=O)n1CC2 returned NPY-Y1 antag 32.5*, NPY-Y1 PAM-ag -44.9, NPY-Y2 PAM-ag -2.0 and NPY-Y2 antag 12.1.
CSc1nc(Cl)c(Cc2ccc(OC(C)C)cc2)c(N(C)C)n1 was read as NPY-Y1 antag 48.8*, NPY-Y1 PAM-ag -28.7, NPY-Y2 PAM-ag -6.8 and NPY-Y2 antag 30.0*.
`COc1cc(/C=N/NC(=O)CN(CCc2ccccc2)S(=O)(=O)c2ccc(NC(C)=O)cc2)cc(OC)c1OC` gave NPY-Y1 antag -2.9, NPY-Y1 PAM-ag -3.9, NPY-Y2 PAM-ag 1.3 and NPY-Y2 antag -0.3.
For Cc1sc2ncnc(OCC(=O)N3CCN(C(=O)c4ccco4)CC3)c2c1C the results were NPY-Y1 antag -0.9, NPY-Y1 PAM-ag 18.5 and NPY-Y2 PAM-ag 6.4.
`Brc1ccccc1OCCOCCOc1cccc2cccnc12` gave NPY-Y1 antag 8.0, NPY-Y1 PAM-ag -16.0, NPY-Y2 PAM-ag -29.3 and NPY-Y2 antag 6.7.
Cn1c(=O)n(CC(=O)OCc2ccccc2)c(=O)c2c1nc1n2CCCN1C1CCCCC1 was read as NPY-Y1 antag -6.2, NPY-Y1 PAM-ag -5.7, NPY-Y2 PAM-ag 7.0 and NPY-Y2 antag 1.9.
For c1ccc(-c2nnsc2Sc2ccccn2)cc1 the results were NPY-Y1 antag 7.0, NPY-Y1 PAM-ag -12.2 and NPY-Y2 PAM-ag -13.6.
`O=C(N/N=C/c1ccc(F)cc1)c1sccc1OCc1ccc(F)cc1` gave NPY-Y1 antag 11.3, NPY-Y1 PAM-ag -50.3, NPY-Y2 PAM-ag -39.4 and NPY-Y2 antag 22.9*.
`Cc1ccc(SCc2[nH]nc3c2C(c2ccc(C)o2)C(C#N)=C(N)O3)cc1` (stereo not given) gave NPY-Y1 antag 120.5*, NPY-Y1 PAM-ag -46.1, NPY-Y2 PAM-ag -19.9 and NPY-Y2 antag 78.7*.
Cc1cccc(OCCn2c(NC(=O)c3ccco3)nc3ccccc32)c1 was read as NPY-Y1 antag 33.5*, NPY-Y1 PAM-ag -106.7, NPY-Y2 PAM-ag -53.4 and NPY-Y2 antag 37.0*.
Screening CCOC(=O)c1sc(N(C)C(C)=O)nc1C returned NPY-Y1 antag 1.9, NPY-Y1 PAM-ag 9.4, NPY-Y2 PAM-ag 6.9 and NPY-Y2 antag 1.1.
`COc1ccccc1CNC(=O)CSc1ccccc1` gave NPY-Y1 antag -4.7, NPY-Y1 PAM-ag 16.7 and NPY-Y2 PAM-ag -9.2.
